Series [1] is described as follows: Antiplatelet activity against rabbit platelets assessed as inhibition of thrombin-induced platelet aggregation. The class given is functional, cell-based. Particulars: Oryctolagus cuniculus.
The subject of series [2] is Platelet. Put plainly: (§1) Antiplatelet activity against rabbit platelets assessed as inhibition of ADP-induced platelet aggregation. The format is functional, cell-based. Particulars: Oryctolagus cuniculus.
The subject of series [3] is Rattus norvegicus. Put plainly: Antithrombotic activity in Sprague-Dawley rat venous thrombosis model assessed as thrombus dry weight administered via gastric tube qd for 3 days after 2 hrs of last post dose.
Series [4] in a line: as §1. The format is functional, cell-based. The following applies: Oryctolagus cuniculus.
Series [5] relates to Rattus norvegicus. Put plainly: Toxicity in Sprague-Dawley rat assessed as adverse effect at 20 mg/kg, administered via gastric tube. The format is organism-based. Also on record: dose 20 mg/kg. The following applies: in vivo, po.
The subject of series [6] is Rattus norvegicus. Put plainly: Drug metabolism in Sprague-Dawley rat plasma assessed as HTMP level at 20 mg/kg, administered via gastric tube after 0.167 hrs. The class given is ADME, organism-based. Further details: dose 20 mg/kg. The following applies: in vivo, po. In a few lines: (§2)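 Female Sprague-Dawley rats received 20 mg/kg. Whole blood was collected at 0.167–6 h and mixed with 4% formic acid. Samples were precipitated with acetonitrile and stored at −70 °C.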

Series [7] deals with Rattus norvegicus. Put plainly: Drug metabolism in Sprague-Dawley rat plasma assessed as dabigatran level at 20 mg/kg, administered via gastric tube after 0.167 hrs. The format is ADME, organism-based. Also on record: dose 20 mg/kg. The following applies: in vivo, po. In short, it runs like this:
as §2

Series [8] relates to Rattus norvegicus. Put plainly: Drug metabolism in Sprague-Dawley rat plasma assessed as HTMP level at 20 mg/kg, administered via gastric tube after 0.25 hrs. The format is ADME, organism-based. Also on record: dose 20 mg/kg. Particulars: in vivo, po. In short, it runs like this:
as §2

Series [9] concerns Rattus norvegicus. Put plainly: Drug metabolism in Sprague-Dawley rat plasma assessed as dabigatran level at 20 mg/kg, administered via gastric tube after 0.25 hrs. The format is ADME, organism-based. Also on record: dose 20 mg/kg. Particulars: in vivo, po. In a few lines: as §2
Series [10] concerns Rattus norvegicus. Put plainly: Drug metabolism in Sprague-Dawley rat plasma assessed as HTMP level at 20 mg/kg, administered via gastric tube after 0.5 hrs. The format is ADME, organism-based. Also on record: dose 20 mg/kg. The following applies: in vivo, po. In a few lines:
as §2

Series [11] relates to Rattus norvegicus. Put plainly: Drug metabolism in Sprague-Dawley rat plasma assessed as dabigatran level at 20 mg/kg, administered via gastric tube after 0.5 hrs. The class given is ADME, organism-based. Further details: dose 20 mg/kg. The following applies: in vivo, po. In a few lines: as §2
Series [12] relates to Rattus norvegicus. Put plainly: Drug metabolism in Sprague-Dawley rat plasma assessed as HTMP level at 20 mg/kg, administered via gastric tube after 1 hr. Also on record: dose 20 mg/kg. The format is ADME, organism-based. The following applies: in vivo, po. In a few lines:
as §2

The subject of series [13] is Rattus norvegicus. Put plainly: Drug metabolism in Sprague-Dawley rat plasma assessed as dabigatran level at 20 mg/kg, administered via gastric tube after 1 hr. The format is ADME, organism-based. Also on record: dose 20 mg/kg. Particulars: in vivo, po. In a few lines: as §2
Series [14] concerns Rattus norvegicus. Put plainly: Drug metabolism in Sprague-Dawley rat plasma assessed as HTMP level at 20 mg/kg, administered via gastric tube after 1.5 hrs. The format is ADME, organism-based. Also on record: dose 20 mg/kg. Particulars: in vivo, po. In a few lines:
as §2

The test system of series [15] is Rattus norvegicus. Put plainly: Drug metabolism in Sprague-Dawley rat plasma assessed as dabigatran level at 20 mg/kg, administered via gastric tube after 1.5 hrs. The class given is ADME, organism-based. Further details: dose 20 mg/kg. The following applies: in vivo, po. In a few lines: as §2
Series [16] has as its system Rattus norvegicus. Put plainly: Drug metabolism in Sprague-Dawley rat plasma assessed as HTMP level at 20 mg/kg, administered via gastric tube after 2 hrs. The class given is ADME, organism-based. Also on record: dose 20 mg/kg. Particulars: in vivo, po. In short, it runs like this:
as §2

Series [17] deals with Rattus norvegicus. Put plainly: Drug metabolism in Sprague-Dawley rat plasma assessed as dabigatran level at 20 mg/kg, administered via gastric tube after 2 hrs. Further details: dose 20 mg/kg. The class given is ADME, organism-based. The following applies: in vivo, po. In short, it runs like this:
as §2

The subject of series [18] is Rattus norvegicus. Put plainly: Drug metabolism in Sprague-Dawley rat plasma assessed as HTMP level at 20 mg/kg, administered via gastric tube after 4 hrs. The class given is ADME, organism-based. Particulars: in vivo, po. Further details: dose 20 mg/kg. In a few lines:
as §2

The test system of series [19] is Rattus norvegicus. Put plainly: Drug metabolism in Sprague-Dawley rat plasma assessed as dabigatran level at 20 mg/kg, administered via gastric tube after 4 hrs. The format is ADME, organism-based. Further details: dose 20 mg/kg. Particulars: in vivo, po. In short, it runs like this:
as §2

The test system of series [20] is Rattus norvegicus. Put plainly: Drug metabolism in Sprague-Dawley rat plasma assessed as HTMP level at 20 mg/kg, administered via gastric tube after 6 hrs. The format is ADME, organism-based. The following applies: in vivo, po. Further details: dose 20 mg/kg. In a few lines:
as §2

Series [21] has as its system Rattus norvegicus. Put plainly: Drug metabolism in Sprague-Dawley rat plasma assessed as dabigatran level at 20 mg/kg, administered via gastric tube after 6 hrs. The class given is ADME, organism-based. Particulars: in vivo, po. Also on record: dose 20 mg/kg. In a few lines:
as §2

Molecules are shown by their SMILES. Calls of active or inactive are those of the source. The calls are words filed in the database; no cut-off is given here.

The term IC50 denotes the concentration that gives 50% inhibition. Broadly, the ED50 is the dose that gives a 50% effect, or the effect in half of the subjects. As for `CCCCCCOC(=O)NC(=N)c1ccc(NCc2nc3cc(C(=O)N(CCC(=O)OCC)c4ccccn4)ccc3n2C)cc1` [DABIGATRAN ETEXILATE], the IC50 in [1] was 0.326 µM. Moreover, the inhibition entry in [2] is “inactive”. Further, the 50% effective dose (ED50) in series [3] came out at 4.4 mg/kg.

On to `CCCCCOC(=O)/N=C(/N)c1ccc(NCc2nc3cc(C(=O)N(CCC(=O)OCc4nc(C)c(C)nc4C)c4ccccn4)ccc3n2C)cc1`, for which the IC50 in series [1] came out at 0.0728 µM.

With `COC(=O)/N=C(/N)c1ccc(NCc2nc3cc(C(=O)N(CCC(=O)OCc4nc(C)c(C)nc4C)c4ccccn4)ccc3n2C)cc1`, the IC50 in series [1] worked out at 0.287 µM.

For `Cc1nc(C)c(CO)nc1C`, the IC50 was found to be 8410 µM in series [1] and 1670 µM in [4]. In series [3], the ED50 is 42.6 mg/kg.

As to `Cc1nc(C)c(COC(=O)CCN(C(=O)c2ccc3c(c2)nc(CNc2ccc(/C(N)=N\C(=O)OCc4ccccc4)cc2)n3C)c2ccccn2)nc1C`, in series [1], the IC50 is 0.292 µM.

In the case of `Cc1nc(C)c(COC(=O)CCN(C(=O)c2ccc3c(c2)nc(CNc2ccc(/C(N)=N\C(=O)OC(C)C)cc2)n3C)c2ccccn2)nc1C`, in series [1], the IC50 was determined as 0.295 µM.

In the case of `Cc1nc(C)c(COC(=O)CCN(C(=O)c2ccc3c(c2)nc(CNc2ccc(/C(N)=N\C(=O)OC(C)(C)C)cc2)n3C)c2ccccn2)nc1C`, the IC50 in series [1] was determined as 0.00313 µM. Further, in [3], the 50% effective dose (ED50) came to 1.8 mg/kg.

Consider `CCOC(=O)/N=C(/N)c1ccc(NCc2nc3cc(C(=O)N(CCC(=O)OCc4nc(C)c(C)nc4C)c4ccccn4)ccc3n2C)cc1`, for which the half-inhibitory concentration (IC50) in series [1] is 0.218 µM.

Consider `CCCCCCOC(=O)/N=C(/N)c1ccc(NCc2nc3cc(C(=O)N(CCC(=O)OCc4nc(C)c(C)nc4C)c4ccccn4)ccc3n2C)cc1`, for which the figures for the half-inhibitory concentration (IC50) in [1] and in series [4] were 0.0381 µM and 4030 µM, respectively. In addition, the Activity entry in series [5] is reported as “Non-toxic”. Further, the Drug metabolism turned out to be 423 ng/mL in [6]; 109 ng/mL in series [7]; 955 ng/mL in series [8]; 245 ng/mL in series [9]; 1075 ng/mL in [10]; 252 ng/mL in series [11]. Further, the Drug metabolism in series [12] is 938 ng/mL; in series [13] it was 264 ng/mL; in series [14] it was 495 ng/mL; in series [15], 164 ng/mL; in [16] it was 430 ng/mL; in series [17], 152 ng/mL. Moreover, the Drug metabolism in [18] came out at 188 ng/mL; in series [19] it was 67.3 ng/mL; in [20], 93.3 ng/mL; in series [21], 18.2 ng/mL. Moreover, in series [3], the 50% effective dose (ED50) was found to be 2.1 mg/kg.
